Screening data (PubChem)
CRFR2-BP ag: agonists of human CRF-binding protein/CRF-R2 receptor complex; activation, % at 13.2 µM; HEK293 CRF-R2/CRF-BP, calcium dye fluorescence (FLIPR); percent of saturating CRF peptide response; actives 0.46% (n = 350,000); AID 588473;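 active = activation of at least 50%, plus an integration ratio under a set limit after plate pattern correction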;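 note: plate controls were neutral control wells without compound for no effect and CRF at EC100 for full effect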
CRFBP-R2 block: blocks CRF-induced signaling of the CRF-BP/CRF-R2 complex. HEK293 CRF-R2/CRF-BP, CRF-induced calcium fluorescence. inhibition, % at 11.8 µM. actives 0.59% (n = 350,000);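 active = inhibition of the ligand-induced calcium signal above about 50% at the single tested concentration, limit read from the data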
TRPML3 agonist: human mucolipin-3 channel agonism. HEK293 TRPML3-YFP, Fluo-8 calcium fluorescence; 100% = the carbachol control signal. AID 1448. Q8TDD5. actives 0.29% (n = 220,000). activation, % at 3 µM;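 active = activation above its plate's cutoff, the mean activation of the plate's test wells plus 3 SD, cut at about 12% in these data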;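 note: 0% = DMSO only wells and 100% = carbachol wells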
Target sequence (Q8TDD5 whole entry, looked up): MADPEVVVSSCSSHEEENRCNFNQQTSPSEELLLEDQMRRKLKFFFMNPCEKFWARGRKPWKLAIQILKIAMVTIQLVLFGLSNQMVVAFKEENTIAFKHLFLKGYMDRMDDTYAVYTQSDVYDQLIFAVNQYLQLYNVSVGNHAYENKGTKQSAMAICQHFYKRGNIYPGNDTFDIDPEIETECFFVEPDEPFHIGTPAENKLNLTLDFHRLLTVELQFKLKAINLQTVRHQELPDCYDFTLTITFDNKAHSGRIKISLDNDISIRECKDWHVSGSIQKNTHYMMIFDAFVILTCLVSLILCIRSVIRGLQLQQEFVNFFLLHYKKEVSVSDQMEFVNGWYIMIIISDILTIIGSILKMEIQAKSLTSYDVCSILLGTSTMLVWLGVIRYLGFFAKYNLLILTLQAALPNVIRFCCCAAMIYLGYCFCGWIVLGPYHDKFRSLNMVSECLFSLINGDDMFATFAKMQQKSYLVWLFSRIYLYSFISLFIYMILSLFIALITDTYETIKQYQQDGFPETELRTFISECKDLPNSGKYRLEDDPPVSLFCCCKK
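Material: TRPML3-YFP stable HEK293 cells | Dosing: One concentration, 3 µM nominal, 0.3% DMSO | Timing: 125 s total fluorescence read per well | Technique: Fluo-8 calcium dye fluorescence, ex 470-495, em 515-575 nm | Measure: Percent activation from peak-to-basal fluorescence ratio, scaled between DMSO and carbachol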
IMP-1 inhibitor: inhibitors of Pseudomonas aeruginosa IMP-1 metallo-beta-lactamase; actives 0.45% (n = 290,000); purified IMP-1, nitrocefin hydrolysis, epi-absorbance fluorescence; inhibition, % at 5.6 µM; AID 1556;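 active = inhibition above the mean plus 3 SD of all compounds in the same screening run, cut at about 4.5% in these data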;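 note: 0% = IMP-1 with DMSO and 100% = DMSO wells lacking enzyme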
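Assay system: purified recombinant IMP-1 beta-lactamase. Input: IMP-1 0.2 nM before substrate addition. Buffer or medium: Zinc- and detergent-supplemented HEPES buffer, pH 7.1. Schedule: 25 °C, 15 min preincubation, 25 min reaction. Signal: Epi-absorbance fluorescence, 480 nm excitation, 530 nm emission. Evaluation: percent inhibition from optical density relative to buffer-blank wells.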
VIM-2 inhibitor: blocks Pseudomonas aeruginosa VIM-2 metallo-beta-lactamase | AID 1527 | purified VIM-2, nitrocefin hydrolysis, epi-absorbance fluorescence | inhibition, % at 5.6 µM | actives 0.89% (n = 290,000);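 active = inhibition above the mean of all tested compounds plus 3 SD, cutoff set per screening run, cut at about 7.5% in these data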;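 note: red hydrolysis product quenches plate fluorescence so inhibitors raise well fluorescence; 0% = enzyme with DMSO and 100% = DMSO without enzyme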
TRPN1 ag: agonists of zebrafish TRPN1 channel. HEK293 zebrafish TRPN1-YFP, Fluo-8 calcium fluorescence; 100% = response to 87 µM carbachol. activation, % at 3 µM. actives 0.18% (n = 220,000);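 active = activation above its plate's cutoff, the mean activation of test wells on that plate plus 3 SD, cut at about 19% in these data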;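 note: 0% = DMSO alone and 100% = 87 µM carbachol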
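Assay system: Zebrafish TRPN1-YFP in HEK293 cells | Incubation: Dye loading 1 h at 37 °C, then 30 min room temperature | Measured by: Kinetic Fluo-8 fluorescence, ex 470-495, em 515-575 nm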
* = called active by the depositor; nt = no result shown. Only some compounds are listed: those with a hit (about 2.1% of all), similar ones and a draw of the others.

SMILES	CRFR2-BP ag	CRFBP-R2 block	TRPML3 agonist	IMP-1 inhibitor	VIM-2 inhibitor	TRPN1 ag
COc1cc(C=Nc2c(C)cc(C)cc2C)ccc1OC(C)=O	-1	51*	0	-4	-2	0
CCN(CC)CCN(C(=O)C1=COCCO1)c1nc2c(OC)ccc(OC)c2s1	0	28	nt	-4	8.9*	nt
Cc1oc2c(cc(NS(=O)(=O)c3ccc(C(C)C)cc3)c3ccccc32)c1C(=O)O	2	-9	nt	8.9*	2	nt
CC[C@@H]1CCCCc2ccccc2[C@H](C(=O)C[C@H](O)CC(C)=O)OC1=O	1	51*	nt	nt	nt	nt
Cc1c(OC(C)C(=O)NCCCN2CCCC2=O)ccc2c3c(c(=O)oc12)CCCC3 (centres undefined)	-1	1	nt	0	10*	nt
Cc1ccn(C(=O)c2ccc(NC(=O)C3CCCCC3)cc2)n1	-4	54*	1	0	1	0
CCOc1ncccc1C(=O)Nc1cc(S(=O)(=O)N2CCCCC2)ccc1OC	1	-6	nt	nt	nt	nt
COc1ccc(-c2nnn(CC(=O)Nc3ccc4c(c3)OCCO4)n2)cc1OC	0	4	nt	nt	nt	nt
COc1ccccc1N1CCN(C(=O)c2cc3c(=O)n4cccc(C)c4nc3s2)CC1	0	-5	nt	0	10*	nt
CCOc1ccccc1OCCCC(=O)Nc1cccc(-n2cnnn2)c1C	2	-4	nt	nt	nt	nt
C=CCn1c(C2CCCCC2)n[nH]c1=S	-1	-6	1	-3	2	3
O=c1[nH]c2cc3c(cc2cc1C(c1nnnn1C1CCCC1)N1CCCc2ccccc21)OCCO3 (centres undefined)	57*	-72	nt	nt	nt	nt
O=C(Nc1ccccc1)Nc1ccc(Cl)c(S(=O)(=O)N2CCOCC2)c1	16	-2	13*	-2	-1	23*
Cc1ccccc1NC(=O)c1cc(S(=O)(=O)c2ccccc2)ccc1Cl	-3	9	-1	-5	-1	-1
Cc1ccc(OCc2cc(C(=O)N3CCN(CC(=O)NC(C)C)CC3)no2)cn1	0	72*	nt	-2	-4	nt
CCOc1ccccc1C(=O)OCC(=O)NCC1CCCO1 (centres undefined)	1	108*	nt	nt	nt	nt
COc1ccc(C(=O)O/N=C(\N)Cc2ccc(Cl)c(Cl)c2)cc1OC	1	110*	0	-1	-2	0
COc1ccc(N/C(N)=N/c2nc(C)cc(C)n2)cc1	70*	-85	nt	nt	nt	nt
Nc1nc2c3ccccc3nc(C3CC3)n2n1	1	10	1	-3	8.2*	2
O=C1CN(S(=O)(=O)c2ccc(Cl)cc2)CC(=O)N1CCc1ccccc1	0	5	9	0	-3	0
Nc1nc(SCC(=O)Nc2ccc(OC(F)(F)F)cc2)[nH]c(=O)c1NC(=O)c1ccc(Br)o1	-1	8	nt	-1	1	nt
COc1ccc(-c2c(NC(=O)c3ccco3)oc3c(C)cccc3c2=O)cc1	1	-1	nt	-1	1	nt
c1ccc(CNc2ncnc3sc4c(c23)CCC4)nc1	-2	9	0	-3	10*	1
CCN(CC)C(=O)CSc1nc2ccc(NC(=O)CSc3nnc(N)s3)cc2s1	0	0	1	-2	-3	3
Cc1onc(-c2ccccc2Cl)c1C(=O)NCc1ccc(S(N)(=O)=O)cc1	0	1	0	-2	-2	1
SMILES	CRFR2-BP ag	CRFBP-R2 block	TRPML3 agonist	IMP-1 inhibitor	VIM-2 inhibitor	TRPN1 ag
CC(=O)N1CCN(c2ccc(S(=O)(=O)NCCN(C(C)C)C(C)C)cc2[N+](=O)[O-])CC1	0	-6	0	-3	-1	0
COc1ccc(OC)c(/C=C2\SC(=S)N(Cc3cccnc3)C2=O)c1	136*	-183	1	-3	-3	4
CCNc1nc(OC)nc(N(OC)S(=O)(=O)c2ccc(C)cc2)n1	-4	19	nt	0	1	nt
Cc1nc(NC2=NCN(CCCN3CCOCC3)CN2)nc2c(C)cccc12	3	16	0	-1	8.7*	0
CCN(C(=O)c1cc2c(=O)n3ccccc3nc2s1)C1CCCCC1	1	-7	nt	-4	3	nt
Cc1cccc(C(=O)NNC(=S)NC(=O)c2cccs2)c1	154*	-57	nt	-3	-1	nt
COc1cc(SC)ccc1C(=O)N(CC(=O)Nc1ccccc1Br)Cc1ccco1	2	-15	nt	nt	nt	nt
c1ccc(CSc2ccc3nnc(-c4ccccn4)n3n2)cc1	0	-4	-1	-1	11*	-2
Cc1nc2c(=O)[nH]c(=S)[nH]c2[nH]c1=O	2	2	nt	nt	nt	nt
CCOc1cc(/C=N/NC(=O)CN2CCOCC2)ccc1OCc1ccc(Cl)cc1	1	-3	1	-2	-1	2
Cc1ccc(S(=O)(=O)N(Cc2ccccc2)c2ccccc2C(=O)Nc2ccccc2C(=O)NCc2ccco2)cc1	19	6	1	-4	-4	2
COc1cscc1C(=O)O	0	-3	1	-2	-2	0
COc1ccc(N(C)C(=O)C2CCN(S(=O)(=O)c3cccc4nonc34)CC2)c(OC)c1	-1	9	nt	-1	-2	nt
CCc1cc(=O)oc2c(C)c(OCC(=O)NCCCN3CCCC3=O)ccc12	1	0	nt	-2	5	nt
CCN1CCN(CC(O)COc2ccc(C)c(C)c2)CC1 (centres undefined)	2	5	1	-4	-4	0
Cc1n[nH]c(=S)n1Cc1ccccc1	-1	-1	1	-5	11*	2
CCN(CC)CCNc1nc(SC)nc2sc3c(c12)CCN(C)C3	-1	8	nt	0	11*	nt
O=C(N/N=C/c1ccc(Cl)cc1)c1ccc2c(c1)OCO2	-1	-12	nt	17*	0	nt
Cc1ccc(SCC(=O)N2CCN(c3ccccn3)CC2)cc1	0	7	0	-1	0	1
CN(C)c1cc(Nc2ccc(O)cc2)c([N+](=O)[O-])c2nonc12	-10	14	0	-4	9.1*	1
COc1ccc(N=C(N)SCc2ccccn2)cc1	62*	-26	6	-2	0	6
O=C(Nc1ncc([N+](=O)[O-])s1)c1cccc([N+](=O)[O-])c1	66*	70*	3	-4	-2	13
